Assay outcomes (PubChem)
ABHD4 inh: ABHD4 inhibitors, primary screen, biochemical, fluorescence polarization, mouse. hit rate 0.54% among 370,000. (Lyso)-N-acylphosphatidylethanolamine lipase (Mus musculus), Q8VD66. inhibition, % at 8.92 µM. purified mABHD4, FP-Rh probe fluorescence polarization;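 active = inhibition exceeding the mean over every tested compound plus 3 SD, cut at about 30% in these data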;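 note: 0% = plate median of compound wells and 100% = S159A mutant with DMSO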
Target sequence (Q8VD66 whole entry, looked up): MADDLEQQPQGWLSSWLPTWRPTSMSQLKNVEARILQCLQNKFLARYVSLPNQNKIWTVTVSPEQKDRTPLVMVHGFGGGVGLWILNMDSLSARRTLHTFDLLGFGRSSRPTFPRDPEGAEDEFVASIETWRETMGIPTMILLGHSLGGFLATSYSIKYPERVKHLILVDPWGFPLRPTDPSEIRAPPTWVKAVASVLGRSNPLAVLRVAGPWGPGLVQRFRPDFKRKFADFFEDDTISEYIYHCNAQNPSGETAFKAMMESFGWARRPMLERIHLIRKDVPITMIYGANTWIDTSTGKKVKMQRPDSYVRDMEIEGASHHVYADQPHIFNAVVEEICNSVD
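Assay system: wild-type mouse ABHD4 protein; compound: single nominal dose of 8.92 µM, 0.89% DMSO final; schedule: 45 min + 60 min at 25 °C; measured by: FP readout, ex 525 nm / em 598 nm; evaluation: % inhibition of FP-Rh probe binding versus controls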
HTRA1 inh: HTRA1 serine protease inhibitors, primary screen, biochemical, fluorescence polarization, HTS; inhibition, % at 5.96 µM; recombinant HTRA1, FP-rhodamine activity-based probe; hit rate 0.5% among 340,000; Q92743; in the data active = inhibition above about 36%;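 note: 0% = enzyme with DMSO and 100% = wells lacking enzyme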
LEDGF integ inh: blockers of LEDGF/p75-dependent integrase strand transfer – biochemical, TR-FRET, high throughput, primary screen | HIV-1 integrase (with human LEDGF/p75) | TR-FRET IN-LEDGF/p75 DNA integration, Eu/Cy5 | inhibition, % at 3.7 µM | hit rate 0.64% among 370,000 | AID 743269, 2014;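 active = inhibition above the screen-wide mean plus 3 SD, cut at about 13% in these data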;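 note: signal is the Cy5 over europium emission ratio at 671 and 618 nm; 0% = plate median of compound wells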
TDP2 absorb: human TDP2 enzyme inhibitors, primary screen, biochemical, epi absorbance, recombinant enzyme. Tyrosyl-DNA phosphodiesterase 2 (Homo sapiens), O95551. T5PNP hydrolysis, p-nitrophenol absorbance 415 nm. inhibition, % at 12.8 µM. hit rate 0.34% among 370,000. AID 720702, 2013;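 active = inhibition above the mean of all tested compounds plus 3 SD, set per campaign, cut at about 25% in these data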;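 note: 0% = DMSO with enzyme and 100% = buffer with substrate but no TDP2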
Target sequence (O95551 whole entry, looked up): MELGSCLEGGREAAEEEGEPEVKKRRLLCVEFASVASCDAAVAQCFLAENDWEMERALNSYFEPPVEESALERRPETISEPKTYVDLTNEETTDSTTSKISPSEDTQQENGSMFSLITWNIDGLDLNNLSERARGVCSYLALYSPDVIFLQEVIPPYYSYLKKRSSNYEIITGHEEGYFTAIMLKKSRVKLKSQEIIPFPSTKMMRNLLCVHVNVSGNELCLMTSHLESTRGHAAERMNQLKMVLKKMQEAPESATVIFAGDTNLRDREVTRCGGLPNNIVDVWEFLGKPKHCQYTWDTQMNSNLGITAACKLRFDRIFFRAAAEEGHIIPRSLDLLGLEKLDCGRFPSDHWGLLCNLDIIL
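System: recombinant human TDP2 / Amount: 120 nM TDP2 per well / Also added: 5 mM T5PNP chromogenic substrate / Doses: 12.8 µM single point, 1% DMSO / Incubation: 2 h at 37 °C / Detection: p-Nitrophenol epi absorbance / Evaluation: % inhibition relative to enzyme-containing and enzyme-free wells / Repeats: singlicate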
TCR-CD3 inh: inhibitors of human TCR-CD3 interaction, primary screen, biochemical, fluorescence, TAMRA-labeled TCR probe | T-cell receptor (TCR) | inhibition, % at 9.4 µM | hit rate 0.37% among 360,000;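 note: recombinant mutant TCR 2C K166C tagged with TAMRA read by polarization; 0% = receptor in buffer alone and 100% = receptor with positive control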
SIAE inh: human SIAE inhibitors, primary screen, biochemical, fluorescence polarization, FP-Rh probe, 1536-well HTS. SIAE FP-Rh probe binding. inhibition, % at 9.66 µM. hit rate 0.69% among 370,000. AID 1053197, 2014;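 active = inhibition above a cutoff: mean of compounds within the control limits plus 3 SD of those, cut at about 17% in these data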;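 note: 0% = plate median of compound wells and 100% = probe without SIAE protein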
HTRA1 conf: HTRA1 protease inhibitors, retest, confirmation, biochemical, fluorescence polarization; inhibition, % at 5.96 µM; shares compounds with HTRA1 inh; hit rate 66% among 1,600; recombinant HTRA1, FP-rhodamine activity-based probe;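 active = mean inhibition over three repeats above a set limit taken from the earlier primary screen, cut at about 37% in these data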;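 note: 0% = HTRA1 with DMSO and 100% = wells lacking HTRA1; inhibitors block probe binding so polarization drops and inhibition rises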
BSA probe FL: compounds interfering with TAMRA-BSA probe, counter-screen for TCR-CD3 interaction inhibitor project, biochemical, fluorescence, TAMRA-labeled BSA. shares compounds with TCR-CD3 inh. TAMRA-labeled BSA probe fluorescence counterscreen. inhibition, % at 9.4 µM. hit rate 10% among 1,200; in the data active = inhibition above about 23%;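 note: 0% = buffer low control and 100% = reference high control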
TCR-CD3 conf: TCR-CD3 interaction inhibitors, retest, confirmation, biochemical, fluorescence, TAMRA-labeled TCR probe. AID 652036, 2013. TAMRA-labeled TCR probe fluorescence binding assay. hit rate 48% among 1,200. shares compounds with TCR-CD3 inh. inhibition, % at 9.4 µM
ABHD4 confirm: ABHD4 inhibitors, retest, confirmation, biochemical, fluorescence polarization, mouse; purified mABHD4, FP-Rh probe fluorescence polarization; inhibition, % at 8.92 µM; shares compounds with ABHD4 inh; hit rate 55% among 1,800; AID 720658, 2013;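 active = mean inhibition across replicates above the hit cutoff set in the primary screen, cut at about 30% in these data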;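 note: 0% = wild-type ABHD4 with DMSO and 100% = catalytically dead S159A mutant with DMSO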
TDP2 inh conf: human TDP2 enzyme inhibitors, retest, confirmation, biochemical, epi absorbance, recombinant enzyme. absorbance read-out. inhibition, % at 12.8 µM. shares compounds with TDP2 absorb. hit rate 22% among 1,100; in the data active = inhibition above about 25%;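 note: 0% = vehicle with enzyme and 100% = no enzyme buffer only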
IN multimer act: HIV-1 IN multimer formation enhancers, counter-screen for LEDGF/p75 integration inhibitor project, biochemical, TR-FRET | shares compounds with LEDGF integ inh | TR-FRET HIV-1 integrase multimerization | activation, % at 7.7 µM | hit rate 17% among 2,000 | AID 1053131, 2014; in the data active = activation above about 8.9%
TR-FRET interf: TR-FRET optical interference artefacts, confirmation, artefact control for LEDGF/p75-dependent integration inhibitor project, biochemical, HIV-1 IN multimerization; shares compounds with LEDGF integ inh; TR-FRET optical interference counterscreen; inhibition, % at 7.7 µM; 2,000 tested, under 10 active; AID 1053135, 2014;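 active = inhibition above the mean over all tested compounds plus 3 SD, which no compound reached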;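 note: 0% = integrase with antibodies and DMSO and 100% = antibodies without integrase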
IN-LEDGF confirm: inhibitors of HIV-1 IN-LEDGF/p75 DNA integration, confirmation, biochemical, TR-FRET. shares compounds with LEDGF integ inh. TR-FRET LEDGF/p75-dependent HIV-1 integration. inhibition, % at 3.7 µM. hit rate 36% among 2,000. AID 1053136, 2014; in the data active = inhibition above about 14%
* marks the source's active call; other numbers are inactive results; . = no result given. Compounds with a hit are over-represented: about 2.2% of the library has one in this group of screens. Cut-off read from the data, not from the text of the source, unless noted: active = inhibition above about 19%; inactive = the rest.

SMILES	ABHD4 inh	HTRA1 inh	LEDGF integ inh	TDP2 absorb	TCR-CD3 inh	SIAE inh	HTRA1 conf	ABHD4 confirm	IN multimer act	TR-FRET interf	IN-LEDGF confirm	others
COC(=O)[C@]1(C)N[C@H](CN(C)S(=O)(=O)c2ccc(F)cc2)[C@@H]2C(=O)N(C)C(=O)[C@@H]21	-8	6	6	-9	-5	5	.	.	.	.	.
CC(=O)c1ccc(N=Nc2ccc(C)cc2)cc1	2	12	1	5	2	1	.	.	.	.	.
COc1cc(CNC(C)c2ccccc2)cc(Br)c1OCc1ccccc1 (configuration not stated)	11	-15	2	8	5	-2	.	.	.	.	.
Cc1cc(=O)c2c(o1)C(=O)c1occc1C2=O	58*	46*	51*	36*	9	5	15	61*	35*	-125	56*	TDP2 inh conf=21
O=C(N/N=C/c1ccc(Cl)cc1Cl)c1ccc(-n2cnnn2)cc1	0	-1	4	-13	0	2	.	.	.	.	.
CCOC(=O)c1ccc(CC(=O)c2ccc(O)c(O)c2O)o1	31*	53*	74*	-6	21*	3	82*	24	5	-25	58*	BSA probe FL=-15;TCR-CD3 conf=21*
CCc1ccc(S(=O)(=O)/N=C2\C=C(Nc3cccc(C(=O)O)c3)C(=O)c3ccccc32)cc1	65*	70*	47*	69*	1	11	66*	84*	3	-9	74*	TDP2 inh conf=74*
CC(CC(=O)O)CC(=O)Nc1cc(C(F)(F)F)cc(C(F)(F)F)c1 (configuration not stated)	-12	-4	0	-2	1	.	.	.	.	.	.
Cc1nc2ccccc2c(=O)n1/N=C/c1ccc(O)c(O)c1O	44*	49*	61*	-3	41*	12	56*	27	18*	-93	80*	BSA probe FL=-10;TCR-CD3 conf=25*
COCC1CCCCN1C(=O)CCCn1nnnc1CN1CCC(C)CC1 (configuration not stated)	-3	1	-2	-8	10	-4	.	.	.	.	.
Oc1ccc(/C=N/N2CCCCC2)c(O)c1O	31*	38*	28*	-11	7	6	33	15	5	-16	25*
NNc1ccc([N+](=O)[O-])c2[nH][nH]c(=O)c12	54*	52*	19*	5	50*	5	49*	.	35*	-176	44*	BSA probe FL=-18;TCR-CD3 conf=106*
CCCCCC(=O)Nc1nc(C)c(-c2csc(Nc3cc(OC)ccc3OC)n2)s1	44*	42*	-1	0	1	16	21	56*	.	.	.
Cc1sc2nc3n(c(=O)c2c1C)CCCS3	-7	-2	0	-3	2	3	.	.	.	.	.
O=C(O)c1ccc(NC2=C/C(=N/S(=O)(=O)c3cccs3)c3ccccc3C2=O)cc1	37*	42*	31*	60*	6	3	46*	78*	9.1*	-32	75*	TDP2 inh conf=73*
CCN(CC)c1ccc(N=Cc2ccc([N+](=O)[O-])o2)cc1	45*	64*	41*	-2	5	7	41*	16	7	-36	18*
O=C(c1ccccc1)c1ccc(O)c(O)c1O	39*	68*	22*	-9	16	10	79*	19	2	-8	42*
Cc1c(C(=O)NCCN2CCOCC2)oc2ccccc12	7	-3	5	0	-5	0	.	.	.	.	.
CCOc1cc(CNc2ccc(N3CCCCC3)cc2)cc(Br)c1OCC(=O)NC(C)(C)C	28	45*	15*	12	3	17	3	.	2	-10	2
Oc1ccc(-c2csc(Nc3ncccn3)n2)cc1O	14	54*	17*	-1	32*	-2	59*	.	27*	-134	6	BSA probe FL=-19;TCR-CD3 conf=17
CCOC(=O)C(C(C)=O)c1c(Br)c(O)c(O)c2c(C(=O)c3ccc(C)cc3)coc12 (configuration not stated)	32*	69*	26*	-3	-1	-4	78*	38*	-2	12	14*
O=c1[nH]c(=S)[nH]c2nc(-c3ccccc3)cnc12	9	2	0	-11	0	3	.	.	.	.	.
COc1ccc(Cl)cc1C(=O)n1cnc2ccccc21	4	3	0	16	4	1	.	.	.	.	.
